According to article PMC6528680 (Journal of natural products, 2019):
Like-named read-outs stand apart in the source and are kept apart here. Marks after values point to notes of the source that are not given here. Each block holds one molecule with its values, some of them ahead of it.

Experiments:
RAW 264.7 cells = assay: RAW 264.7 cell viability; type: cell-based, murine; settings: at approximately 3 μM; data not shown
[1] = type: in vivo; settings: C57BL/6J mice
[2] = type: in vivo, mice (C57BL/6J, C3H/HeJ)
In short: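 Oral gavage of 500 mg/kg in DMSO to C57BL/6J and C3H/HeJ mice (n=3–4/group), with sampling at 30 min under isoflurane. Marrow pellets were suspended in 50 mM sodium acetate pH 5 for 2 h on ice and centrifuged. Serum was acidified to pH 5 with HCl before HLB extraction and LC/MS. Marrow concentrations were corrected to pellet volume, assuming density 1.06 g/ml. Mean ± SEM.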

[3] = type: in vivo, mice (C57BL/6J, C3H/HeJ, mps/mps)
In short: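 Test compound dosed IP at 100 mg/kg in DMSO to 15-week female BL/6J, female HeJ and male mps/mps mice (n=3–5/group). Blood and marrow were taken under isoflurane at 20 min. Marrow pellets were resuspended in 50 mM sodium acetate pH 5 and held 2 h on ice, then supernatants were kept. Serum was acidified to pH 5, and aglycone and glucuronide were measured by HLB solid-phase extraction and LC/MS. Mean ± SEM.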

recombinant human GUSB = target: T1, recombinant human GUSB (Homo sapiens, UniProt P08236); assay: GUSB-specificity of substrate deconjugation; type: biochemical; settings: 37°C, 50 mM sodium acetate buffer pH 5
T1 sequence (P08236 23-651): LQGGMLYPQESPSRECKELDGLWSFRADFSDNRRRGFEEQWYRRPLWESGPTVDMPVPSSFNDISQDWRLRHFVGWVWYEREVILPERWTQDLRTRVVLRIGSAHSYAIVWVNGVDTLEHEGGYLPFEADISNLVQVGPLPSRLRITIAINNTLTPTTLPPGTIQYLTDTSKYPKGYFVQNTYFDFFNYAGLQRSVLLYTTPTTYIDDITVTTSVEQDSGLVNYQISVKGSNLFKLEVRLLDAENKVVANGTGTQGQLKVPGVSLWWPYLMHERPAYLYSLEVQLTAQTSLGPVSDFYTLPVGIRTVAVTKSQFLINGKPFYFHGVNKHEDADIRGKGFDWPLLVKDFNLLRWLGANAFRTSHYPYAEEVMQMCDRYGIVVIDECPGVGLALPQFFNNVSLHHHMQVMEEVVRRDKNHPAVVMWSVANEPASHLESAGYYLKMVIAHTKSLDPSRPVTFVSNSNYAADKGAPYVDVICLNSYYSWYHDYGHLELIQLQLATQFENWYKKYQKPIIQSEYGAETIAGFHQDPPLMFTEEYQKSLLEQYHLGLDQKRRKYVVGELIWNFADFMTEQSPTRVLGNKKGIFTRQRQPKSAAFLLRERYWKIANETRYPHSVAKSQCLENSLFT
In short: (§1)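 Recombinant human GUSB, HPSE or KL, normalized to molarity, was incubated 30–60 min at 37°C in 50 mM sodium acetate pH 5 with 4-methylumbelliferyl-glucuronide or phenolphthalein-glucuronide at above-Km concentrations. Reactions were quenched. Product was quantified against 4-MU or phenolphthalein standard curves by fluorescence (Ex 360/Em 470 nm) or absorbance at 540 nm. Rates are given as nmol product per enzyme amount per min.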

recombinant human KL = target: T2, recombinant human KL (Homo sapiens, UniProt Q9UEF7); assay: GUSB-specificity of substrate deconjugation; type: biochemical; settings: 37°C, 50 mM sodium acetate buffer pH 5
T2 sequence (Q9UEF7 34-1012): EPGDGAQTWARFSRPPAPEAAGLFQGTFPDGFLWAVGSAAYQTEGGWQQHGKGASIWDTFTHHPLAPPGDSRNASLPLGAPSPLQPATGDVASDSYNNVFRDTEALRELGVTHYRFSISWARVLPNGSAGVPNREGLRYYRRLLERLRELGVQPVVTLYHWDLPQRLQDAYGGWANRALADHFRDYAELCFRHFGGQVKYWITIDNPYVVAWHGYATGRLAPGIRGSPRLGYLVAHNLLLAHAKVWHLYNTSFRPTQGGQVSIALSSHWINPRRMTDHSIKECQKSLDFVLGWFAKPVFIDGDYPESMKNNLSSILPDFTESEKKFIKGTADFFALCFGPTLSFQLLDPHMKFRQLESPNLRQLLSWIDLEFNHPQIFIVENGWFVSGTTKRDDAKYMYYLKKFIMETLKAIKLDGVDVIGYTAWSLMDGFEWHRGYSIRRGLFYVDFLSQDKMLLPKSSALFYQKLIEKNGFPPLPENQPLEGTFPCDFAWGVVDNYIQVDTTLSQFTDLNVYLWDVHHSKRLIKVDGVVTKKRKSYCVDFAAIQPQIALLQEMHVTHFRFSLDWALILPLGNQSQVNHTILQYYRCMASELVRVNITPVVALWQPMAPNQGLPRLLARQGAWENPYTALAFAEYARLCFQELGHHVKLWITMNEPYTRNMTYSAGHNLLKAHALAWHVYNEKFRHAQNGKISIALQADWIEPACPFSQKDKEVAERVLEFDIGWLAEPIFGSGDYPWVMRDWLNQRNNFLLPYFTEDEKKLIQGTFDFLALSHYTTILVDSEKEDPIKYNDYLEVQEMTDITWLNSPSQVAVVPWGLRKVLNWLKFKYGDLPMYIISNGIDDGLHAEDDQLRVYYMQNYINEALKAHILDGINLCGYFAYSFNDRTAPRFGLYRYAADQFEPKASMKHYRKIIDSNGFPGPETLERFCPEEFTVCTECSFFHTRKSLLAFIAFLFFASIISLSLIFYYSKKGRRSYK
In short: as §1

recombinant human HPSE = target: T3, recombinant human HPSE (Homo sapiens, UniProt Q9Y251); assay: GUSB-specificity of substrate deconjugation; type: biochemical; settings: 37°C, 50 mM sodium acetate buffer pH 5
T3 sequence (Q9Y251 158-543 limits assumed): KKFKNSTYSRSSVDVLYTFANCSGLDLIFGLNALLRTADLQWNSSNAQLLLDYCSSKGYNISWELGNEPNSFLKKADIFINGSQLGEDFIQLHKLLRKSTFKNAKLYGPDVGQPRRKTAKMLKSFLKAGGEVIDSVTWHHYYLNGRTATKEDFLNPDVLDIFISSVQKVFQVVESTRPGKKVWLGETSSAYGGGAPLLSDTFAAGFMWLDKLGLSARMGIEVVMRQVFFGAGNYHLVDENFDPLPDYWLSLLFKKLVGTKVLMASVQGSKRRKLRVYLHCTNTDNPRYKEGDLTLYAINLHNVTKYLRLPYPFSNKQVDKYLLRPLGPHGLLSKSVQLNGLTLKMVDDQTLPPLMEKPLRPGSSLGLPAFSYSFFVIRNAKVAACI
T3 sequence (Q9Y251 36-109 limits assumed): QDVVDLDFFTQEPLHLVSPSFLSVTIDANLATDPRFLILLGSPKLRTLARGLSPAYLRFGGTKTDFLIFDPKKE
In short: as §1

GUSB [4] = target: T4, GUSB (Mus musculus, UniProt P12265); type: in vivo, C57BL/6J mice; settings: SL 1 g/kg IP 1 h before oral curcumin 500 mg/kg
T4 sequence (P12265 23-648): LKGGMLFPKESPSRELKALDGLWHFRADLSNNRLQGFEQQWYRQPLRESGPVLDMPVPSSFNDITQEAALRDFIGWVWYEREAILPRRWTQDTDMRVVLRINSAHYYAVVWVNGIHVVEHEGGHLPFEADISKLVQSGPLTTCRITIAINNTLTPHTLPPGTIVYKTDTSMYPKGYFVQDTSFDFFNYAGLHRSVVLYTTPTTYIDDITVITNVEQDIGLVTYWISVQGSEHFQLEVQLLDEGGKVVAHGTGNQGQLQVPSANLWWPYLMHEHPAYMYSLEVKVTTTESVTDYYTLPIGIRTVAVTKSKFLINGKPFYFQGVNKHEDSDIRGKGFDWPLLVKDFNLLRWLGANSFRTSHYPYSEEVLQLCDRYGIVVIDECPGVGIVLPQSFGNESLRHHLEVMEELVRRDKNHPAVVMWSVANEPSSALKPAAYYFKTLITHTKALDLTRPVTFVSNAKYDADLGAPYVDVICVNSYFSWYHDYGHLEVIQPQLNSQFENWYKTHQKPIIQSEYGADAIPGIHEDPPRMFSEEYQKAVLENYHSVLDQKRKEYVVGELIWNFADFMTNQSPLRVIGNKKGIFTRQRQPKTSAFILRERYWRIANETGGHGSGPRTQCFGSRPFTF
In short: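 Mice were pretreated with saccharolactone (1 g/kg in saline, IP) 1 h before oral gavage of 500 mg/kg curcumin in DMSO. Serum (clotted 10 min RT, 8,000 g 10 min) and marrow were taken at 30 min. Marrow was resuspended in 50 mM sodium acetate pH 5 and held 2 h on ice. Aglycone curcumin and curcumin-glucuronide were measured by LC/MS after HLB extraction.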

GUSB [5] = target: T4, GUSB; assay: Ex vivo saccharolactone added to marrow suspensions from curcumin-treated mice; type: biochemical, C57BL/6J mice; settings: 10 mM SL in sodium acetate buffer
In short: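 Female 4-week C57BL/6J mice were gavaged with 500 mg/kg oral curcumin in DMSO. Leg marrow was spun out (10,000 g, 15 s) at 30 min and resuspended in 50 mM sodium acetate pH 5 with or without 10 mM saccharolactone. It was held 2 h on ice, then supernatants were taken. Aglycone and glucuronide were quantified by LC/MS (HLB extraction, C18, SRM) as % of total curcumin. n=3–4/group.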

GUSB [6] = target: T4, GUSB; type: biochemical, C57BL/6NJ mice; settings: SL 10 mM, 10 μM curcumin-glucuronide, 2 h, 37°C

Aglycone curcumin as share of total curcumin in serum ([1]; 30 min post oral dose, n=11): 0.24% ± 0.07% | Aglycone curcumin as share of total curcumin in lyophilized whole bone marrow ([1]; post oral dose, n=8): 0.77% ± 0.21% | Aglycone curcumin as share of total curcumin in perfusing serum ([2]; 30 min post oral dose, C57BL/6J): 0.1–0.2 % of total curcumin | Concentration in serum ([2]; C3H/HeJ, 30 min after oral 500 mg/kg curcumin, mean (SEM)): nd (≤0.01) μM | Absolute and relative amounts of marrow aglycone curcumin lower in HeJ vs BL/6J ([2]; oral 500 mg/kg curcumin, 30 min): 59–65% | Aglycone curcumin as share of circulating total curcumin ([3]; BL/6J serum, IP curcumin): < 4% | Aglycone curcumin as share of total in ex vivo bone marrow suspensions ([3]; BL/6J, IP curcumin): 51 % of total | Bone marrow aglycone curcumin (% of total curcumin) lower vs BL/6J ([3]; HeJ mice, IP curcumin): 73% | Bone marrow aglycone curcumin (% of total curcumin) decrease vs BL/6J ([3]; mps/mps mice, IP curcumin): 88% | Increase of circulating curcumin concentrations vs BL/6J ([3]; mps/mps mice, IP curcumin): 3.2 fold | Concentration in serum ([3]; mps/mps, 20 min after IP 100 mg/kg curcumin, mean (SEM)): 22.8 (6.9)^a,b μM
SMILES: COc1cc(/C=C/C(=O)CC(=O)/C=C/c2ccc(O)c(OC)c2)ccc1O [aglycone curcumin, curcumin]
Effect on RAW 264.7 cell viability (RAW 264.7 cells): did not alter

Rate of cleavage by GUSB (recombinant human GUSB): 2.64 nmol 4-MU/pmol enzyme/min | Rate of cleavage by KL (recombinant human KL; without effect): < 0.007 nmol 4-MU/nmol enzyme/min | Rate of cleavage by HPSE (recombinant human HPSE; without effect): < 0.007 nmol 4-MU/nmol enzyme/min
SMILES: Cc1cc(=O)oc2cc(O[C@@H]3O[C@H](C(=O)O)[C@@H](O)[C@H](O)[C@H]3O)ccc12 [glucuronidated 4-MU, 4-methylumbelliferyl-glucuronide]

Rate of cleavage by GUSB (recombinant human GUSB): 23.5 nmol PheP/nmol enzyme/min | Rate of cleavage by KL (recombinant human KL): 1.0 nmol PheP/nmol enzyme/min | Rate of cleavage by HPSE (recombinant human HPSE): 0.14 nmol PheP/nmol enzyme/min
SMILES: O=C1OC(c2ccc(O)cc2)(c2ccc(O[C@@H]3O[C@H](C(=O)O)[C@@H](O)[C@H](O)[C@H]3O)cc2)c2ccccc21 (stereo partly shown) [glucuronidated PheP, Phenolphthalein-glucuronide]

SMILES: O.O=C(O)[C@@H](O)[C@H]1OC(=O)[C@H](O)[C@H]1O [saccharolactone, D-Saccharic acid 1,4-lactone monohydrate]
Aglycone curcumin levels in marrow suspensions after in vivo inhibitor treatment (GUSB [4]): no longer detectable | Effect on serum levels of aglycone curcumin (GUSB [4]; data not shown): unchanged | Aglycone curcumin in marrow suspensions with inhibitor added ex vivo (GUSB [5]): not detected | Effect on deconjugation of GC in marrow-conditioned media (GUSB [6]): inhibitable
